Reference: ChEMBL document CHEMBL2203273, “Prostratin and 12-O-tetradecanoylphorbol 13-acetate are potent and selective inhibitors of Chikungunya virus replication” (J Nat Prod, 2012)

How the values were obtained:
[1] = Cytotoxicity against african green monkey Vero cells by MTS assay; format: cell-based; conditions: chlorocebus sabaeus
Outline: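 Vero cells (25 000/well) with serial compound dilutions in MEM Rega3 with 2% FCS, no virus, for 6−7 days at 37 °C, 5% CO2. Overall metabolism read by 5% MTS for 1.5 h, absorbance 498 nm. Uninfected control OD 0.6−0.8. CC50 is the concentration inhibiting metabolism by 50%, from dose–response curves. Multiple independent experiments.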

[2] = Selectivity index, ratio of CC50 for african green monkey Vero cells to EC50 for Chikungunya virus 899; format: toxicity, cell-based; conditions: read-out: Ratio CC50/EC50
Chikungunya virus = assay: Antiviral activity against Chikungunya virus 899 infected in african green monkey Vero cells assessed as inhibition of virus-induced cytopathic effect incubated for 6 to 7 days by MTS assay; format: functional, cell-based; conditions: Chikungunya virus, 899, Vero
Outline: (§1)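 Serial dilutions in MEM Rega3 with 2% FCS, L-glutamine and bicarbonate, added with 4× virus dilution and Vero cells (25 000 cells/well, subcultured 1:4, grown 7 days). Incubated 6−7 days, 37 °C, 5% CO2. Read-out is 5% MTS for 1.5 h, absorbance 498 nm. Data are percent of controls, EC50 from dose–response curves. Wells with >50% protection checked microscopically for CPE or altered morphology. Multiple independent experiments.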

Semliki Forest virus = assay: Antiviral activity against Semliki forest virus infected in african green monkey Vero cells assessed as inhibition of virus-induced cytopathic effect incubated for 6 to 7 days by MTS assay; format: functional, organism-based; outline: as §1
Sindbis virus = assay: Antiviral activity against Sindbis virus HRsp infected in african green monkey Vero cells assessed as inhibition of virus-induced cytopathic effect incubated for 6 to 7 days by MTS assay; format: functional, organism-based; outline: as §1

Compound	CC50 [1] [µM]	selectivity ratio [2]	EC50 (Chikungunya virus) [µM]	EC50 (Semliki Forest virus) [µM]	EC50 (Sindbis virus) [µM]
CCCCCCCCCCCCCC(=O)O[C@@H]1[C@@H](C)[C@@]2(O)[C@@H](C=C(CO)C[C@@]3(O)C(=O)C(C)=C[C@@H]23)[C@@H]2C(C)(C)[C@]12OC(C)=O	5.3	1.9	2.8		
CCN(CC)CCCC(C)Nc1ccnc2cc(Cl)ccc12 (stereo not given) [CHLOROQUINE]	89		11	14	11
CCCCCCCCCCCCCC(=O)O[C@@H]1[C@@H](C)[C@@]2(O)[C@@H](C=C(CO)C[C@]3(O)C(=O)C(C)=C[C@@H]23)[C@@H]2C(C)(C)[C@]12OC(C)=O [PHORBOL MYRISTATE ACETATE]	5.7	1960	0.0029	> 162	2.2
CC1=C[C@H]2[C@@]3(O)[C@H](C)[C@@H](O)[C@]4(O)[C@H]([C@@H]3C=C(CO)C[C@]2(O)C1=O)C4(C)C [PHORBOL]	> 343	> 1	> 343	> 274	> 274
CC(=O)O[C@@]12C[C@@H](C)[C@@]3(O)[C@@H](C=C(CO)C[C@]4(O)C(=O)C(C)=C[C@@H]34)[C@@H]1C2(C)C [PROSTRATIN]	79	30.3	2.6	> 256	> 256
CCCCCCCCCCCC(=O)O[C@@H]1[C@@H](C)[C@@]2(O)[C@@H](C(=O)C(CO)=C[C@]3(O)C(=O)C(C)=C[C@@H]23)[C@@H]2C(C)(C)[C@]12OC(C)=O [TRIGOWIIN A]	> 100	> 2.3	43.5		
